Test results: ChEMBL document CHEMBL1156597, “Structure-activity relationship of kahalalide F synthetic analogues” (J Med Chem, 2008)

Tests used:
DU-145 = assay: Cytotoxicity against human DU145 cells after 48 hrs by SRB assay; assay type: functional, cell-based; conditions: Homo sapiens, DU-145, 48 h; for CC50: read-out: LC50 (the source's name)
Method in brief: (§1)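 Cells grown in RPMI 1640 with 10% FBS and penicillin/streptomycin at 37 °C and 5% CO₂, trypsinized, then seeded at 5 × 10³/well. After 18 h drug-free attachment, samples in DMSO/EtOH/PBS (0.5:0.5:99) were added for 48 h continuous exposure. Cells were fixed with cold TCA (1 h, 4 °C) and stained with SRB (10 min). Tris-solubilized stain read at 490 nm. Triplicate wells, mean ± SD; GI₅₀ derived.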

LNCaP = assay: Cytotoxicity against human LNcaP cells after 48 hrs by SRB assay; assay type: functional; method in brief: as §1
[1] = Cytotoxicity against human IGROV cells after 48 hrs by SRB assay; assay type: functional; conditions: for CC50: read-out: LC50 (the source's name); method in brief: as §1
[2] = Cytotoxicity against human IGROV-ET cells after 48 hrs by SRB assay; assay type: functional; conditions: for CC50: read-out: LC50 (the source's name); method in brief: as §1
SK-BR-3 = assay: Cytotoxicity against human SKBR3 cells after 48 hrs by SRB assay; assay type: functional; conditions: SK-BR-3, 48 h; for CC50: read-out: LC50 (the source's name); method in brief: as §1
SK-MEL-28 = assay: Cytotoxicity against human SK-MEL-28 cells after 48 hrs by SRB assay; assay type: functional, cell-based; conditions: Homo sapiens, SK-MEL-28, 48 h; for CC50: read-out: LC50 (the source's name); method in brief: as §1
A549 = assay: Cytotoxicity against human A549 cells after 48 hrs by SRB assay; assay type: functional, cell-based; conditions: Homo sapiens, A549, 48 h; method in brief: as §1
PANC-1 = assay: Cytotoxicity against human PANC1 cells after 48 hrs by SRB assay; assay type: functional; conditions: PANC-1, 48 h; for CC50: read-out: LC50 (the source's name); method in brief: as §1
HT-29 = assay: Cytotoxicity against human HT29 cells after 48 hrs by SRB assay; assay type: functional, cell-based; conditions: Homo sapiens, HT-29, 48 h; for CC50: read-out: LC50 (the source's name); method in brief: as §1
LoVo [3] = assay: Cytotoxicity against human LoVo cells after 48 hrs by SRB assay; assay type: functional; conditions: for CC50: read-out: LC50 (the source's name)
LoVo [4] = assay: Cytotoxicity against human doxorubicin resistant LoVo cells after 48 hrs by SRB assay; assay type: functional; conditions: for CC50: read-out: LC50 (the source's name); method in brief: as §1
HeLa = assay: Cytotoxicity against human HeLa cells after 48 hrs by SRB assay; assay type: functional; conditions: for CC50: read-out: LC50 (the source's name); method in brief: as §1
[5] = Cytotoxicity against human HeLa-APL cells after 48 hrs by SRB assay; assay type: functional; method in brief: as §1
K562 = assay: Cytotoxicity against human K562 cells after 48 hrs by SRB assay; assay type: functional; conditions: K562, 48 h; for CC50: read-out: LC50 (the source's name); method in brief: as §1

Structure (SMILES) | GI50 (DU-145; read-out: GI50) [nM] | CC50 (DU-145) [nM] | GI50 [1] [nM] | GI50 ([1]; read-out: GI50) [nM] | CC50 [1] [nM] | GI50 ([2]; read-out: GI50) [nM] | CC50 [2] [nM] | GI50 (SK-BR-3; read-out: GI50) [nM] | CC50 (SK-BR-3) [nM] | GI50 (SK-MEL-28; read-out: GI50) [nM] | CC50 (SK-MEL-28) [nM] | LC50 (A549) [nM] | GI50 (A549; read-out: GI50) [nM] | CC50 (PANC-1) [nM] | CC50 (HT-29) [nM] | GI50 (LoVo [3]) [nM] | TGI (LoVo [3]) [nM] | CC50 (LoVo [3]) [nM] | GI50 (LoVo [4]) [nM] | CC50 (LoVo [4]) [nM] | other results
C/C=C1\NC(=O)[C@H](Cc2ccc([N+](=O)[O-])cc2)NC(=O)[C@@H](C(C)C)NC(=O)[C@@H]([C@H](C)CC)NC(=O)[C@H](NC(=O)[C@H](NC(=O)[C@H](CCCN)NC(=O)[C@H]2CCCN2C(=O)[C@H](NC(=O)[C@@H](NC(=O)[C@@H](NC(=O)[C@H](NC(=O)CC[C@@H](C)CC)C(C)C)[C@@H](C)O)C(C)C)C(C)C)[C@H](C)CC)[C@H](C)OC(=O)[C@H](C(C)C)NC1=O | 261 | 561 | 417 | 682 | 197 | 1050 | 636 | 366 | 451 | 188 | 436 | 891 | 562 | 1580 | 409 | 317 | 314 | 311 | 90.4 | 209 | TGI (DU-145): 3640 nM; GI50 (LNCaP): 482 nM; TGI (LNCaP): 511 nM; CC50 (LNCaP; read-out: LC50 (the source's name)): 669 nM; GI50 [2]: 811 nM; TGI (SK-BR-3): 406 nM; GI50 (SK-MEL-28): 235 nM; GI50 (A549): 724 nM; GI50 (PANC-1): 1290 nM; TGI (PANC-1): 1430 nM; GI50 (HT-29): 419 nM; TGI (HT-29): 411 nM; TGI (LoVo [4]): 141 nM; CC50 (HeLa): 185 nM; GI50 [5]: 569 nM; LC50 (concentration giving 50% net cell kill) [5]: 783 nM; TGI [5]: 700 nM
C/C=C1\NC(=O)[C@H](Cc2ccccc2)NC(=O)[C@@H](C(C)C)NC(=O)[C@@H]([C@H](C)CC)NC(=O)[C@H](NC(=O)[C@H](NC(=O)[C@H](CCCNC(=O)CCC2CCCCC2)NC(=O)[C@H]2CCCN2C(=O)[C@H](NC(=O)[C@@H](NC(=O)[C@@H](NC(=O)[C@H](NC(=O)CCCC(C)C)C(C)C)[C@@H](C)O)C(C)C)C(C)C)[C@H](C)CC)[C@H](C)OC(=O)[C@H](C(C)C)NC1=O | 76.6 | 853 | 89.8 | 48.1 | 459 | 103 | 547 | 36.2 | 94.7 | 94.3 | 327 | 365 | 109 | 163 | 130 | 39.2 | 63.4 | 201 | 93.5 | 93.8 | GI50 (DU-145): 176 nM; GI50 [2]: 158 nM; GI50 (SK-BR-3): 39 nM; GI50 (SK-MEL-28): 150 nM; GI50 (A549): 196 nM; CC50 (K562): 17.7 nM; GI50 (HT-29): 66.6 nM; TGI (HT-29): 85 nM; TGI (LoVo [4]): 93.7 nM; GI50 (HeLa): 83.6 nM; TGI (HeLa): 175 nM; CC50 (HeLa): 799 nM; GI50 [5]: 166 nM; LC50 (concentration giving 50% net cell kill) [5]: 893 nM; TGI [5]: 264 nM
C/C=C1\NC(=O)[C@H](Cc2ccccc2)NC(=O)[C@@H](C(C)C)NC(=O)[C@@H]([C@H](C)CC)NC(=O)[C@H](NC(=O)[C@H](NC(=O)[C@H](CCCNC(=O)/C=C/CCC)NC(=O)[C@H]2CCCN2C(=O)[C@H](NC(=O)[C@@H](NC(=O)[C@@H](NC(=O)[C@H](NC(=O)CCCC(C)C)C(C)C)[C@@H](C)O)C(C)C)C(C)C)[C@H](C)CC)[C@H](C)OC(=O)[C@H](C(C)C)NC1=O | 661 | 876 | 221 | 179 | 467 | 205 | 517 | 55.7 | 102 | 814 | 1120 | 1090 | 619 | 1670 | 268 | 75.6 | 82.4 | 90.6 | 140 | 96.9 | GI50 (DU-145): 876 nM; GI50 [2]: 250 nM; GI50 (SK-BR-3): 67.8 nM; TGI (SK-MEL-28): 1120 nM; TGI (A549): 1090 nM; GI50 (K562): 1240 nM; TGI (K562): 1820 nM; CC50 (K562): 1820 nM; GI50 (PANC-1): 1670 nM; TGI (PANC-1): 1670 nM; GI50 (HT-29): 126 nM; TGI (HT-29): 103 nM; TGI (LoVo [4]): 116 nM; GI50 (HeLa): 407 nM; TGI (HeLa): 670 nM; CC50 (HeLa): 908 nM; GI50 [5]: 503 nM; LC50 (concentration giving 50% net cell kill) [5]: 802 nM; TGI [5]: 514 nM
C/C=C1\NC(=O)[C@H](Cc2ccc(-c3ccccc3)cc2)NC(=O)[C@@H](C(C)C)NC(=O)[C@@H]([C@H](C)CC)NC(=O)[C@H](NC(=O)[C@H](NC(=O)[C@H](CCCN)NC(=O)[C@H]2CCCN2C(=O)[C@H](NC(=O)[C@@H](NC(=O)[C@@H](NC(=O)[C@H](NC(=O)CCCC(C)C)C(C)C)[C@@H](C)O)C(C)C)C(C)C)[C@H](C)CC)[C@H](C)OC(=O)[C@H](C(C)C)NC1=O | 166 | 129 | 159 | 253 | 564 | 134 | 536 | 68.9 | 968 | 190 | 644 | 947 | 52.1 | 1400 | 516 | 184 | 268 | 317 | 177 | 284 | GI50 (DU-145): 146 nM; GI50 [2]: 230 nM; TGI (SK-BR-3): 183 nM; GI50 (SK-MEL-28): 214 nM; TGI (A549): 56.6 nM; CC50 (K562): 1420 nM; GI50 (PANC-1): 1240 nM; TGI (PANC-1): 1330 nM; GI50 (HT-29): 214 nM; TGI (HT-29): 187 nM; TGI (LoVo [4]): 239 nM; GI50 (HeLa): 220 nM; TGI (HeLa): 372 nM; CC50 (HeLa): 812 nM; GI50 [5]: 482 nM; LC50 (concentration giving 50% net cell kill) [5]: 1120 nM; TGI [5]: 762 nM
C/C=C1\NC(=O)[C@H](c2ccccc2)NC(=O)[C@@H](C(C)C)NC(=O)[C@@H]([C@H](C)CC)NC(=O)[C@H](NC(=O)[C@H](NC(=O)[C@H](CCCN)NC(=O)[C@H]2CCCN2C(=O)[C@H](NC(=O)[C@@H](NC(=O)[C@@H](NC(=O)[C@H](NC(=O)CCCC(C)C)C(C)C)[C@@H](C)O)C(C)C)C(C)C)[C@H](C)CC)[C@H](C)OC(=O)[C@H](C(C)C)NC1=O | 872 | 872 | 720 | 503 | 498 | 806 | 536 | 438 | 360 | 1110 | 1110 | 1090 | 1090 | 1660 | 416 | 417 | 533 | 341 | 409 | 333 | GI50 (DU-145): 872 nM; GI50 [2]: 797 nM; TGI (SK-BR-3): 386 nM; TGI (SK-MEL-28): 1110 nM; TGI (A549): 1090 nM; GI50 (K562): 1810 nM; TGI (K562): 1810 nM; CC50 (K562): 1810 nM; GI50 (PANC-1): 1660 nM; TGI (PANC-1): 1660 nM; CC50 (HeLa): 903 nM; LC50 (concentration giving 50% net cell kill) [5]: 912 nM
C/C=C1\NC(=O)[C@H](Cc2cccc(Cl)c2)NC(=O)[C@@H](C(C)C)NC(=O)[C@@H]([C@H](C)CC)NC(=O)[C@H](NC(=O)[C@H](NC(=O)[C@H](CCCN)NC(=O)[C@H]2CCCN2C(=O)[C@H](NC(=O)[C@@H](NC(=O)[C@@H](NC(=O)[C@H](NC(=O)CCCC(C)C)C(C)C)[C@@H](C)O)C(C)C)C(C)C)[C@H](C)CC)[C@H](C)OC(=O)[C@H](C(C)C)NC1=O | 100 | 305 | 44.7 | 41 | 48.5 | 71.2 | 163 | 49.6 | 48.3 | 183 | 738 | 911 | 194 | 1700 | 153 | 18.5 | 27.9 | 69.1 | 40.8 | 340 | GI50 (DU-145): 173 nM; TGI [2]: 97 nM; GI50 (SK-BR-3): 41.9 nM; GI50 (SK-MEL-28): 313 nM; GI50 (A549): 429 nM; GI50 (K562): 867 nM; TGI (K562): 1220 nM; CC50 (K562): 1730 nM; GI50 (PANC-1): 869 nM; TGI (PANC-1): 1700 nM; GI50 (HT-29): 40.2 nM; TGI (HT-29): 42.5 nM; TGI (LoVo [4]): 35.7 nM; GI50 (HeLa): 98.3 nM; TGI (HeLa): 131 nM; CC50 (HeLa): 256 nM; GI50 [5]: 191 nM; LC50 (concentration giving 50% net cell kill) [5]: 275 nM; TGI [5]: 172 nM
